Calls of active or inactive are those of the source.
Experiments:
Cannabinoid receptor 2 = Cannabinoid receptor 2 (Homo sapiens, UniProt P34972); experiment: Agonist activity at human CB2 receptor expressed in CHO cells coexpressing Galpha16 assessed as reduction in forsklin-induced cAMP production incubated for 30 mins by cAMP Hunter assay based […] analysis; format: functional, cell-based; conditions: read-out: EC50
Summary of the method: (§1)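 CHO cells expressing human CB1 or CB2 with Gα16, seeded overnight at 37 °C. Test compounds in stimulation buffer with 1 mM IBMX, 0.25% BSA and forskolin, 30 min at 37 °C. Cells lysed, cAMP read by enzyme fragment complementation chemiluminescence kit. Triplicate per dilution. Efficacy relative to CP-55940 reference run twice per plate. EC50 from means.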

Rattus norvegicus [1] = experiment: (§2) Antiinflammatory hyperalgesic activity against complete freund's adjuvant-induced mechanical hyperalgesic Sprague-Dawley rat model assessed as paw withdraw latency at 0.0025 to 10 mg/kg, ip pretreated with CFA for 24 hrs followed by compound administration and measured at 24 hrs by analgesiometer analysis; format: functional, organism-based
Summary of the method: (§3)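 Male Sprague-Dawley rats, 180–200 g. Baseline mechanical paw withdrawal threshold taken with analgesiometer pressure on left hind paw, cut-off 250 g, endpoint complete withdrawal. Intraplantar 50% CFA (50 µL in 0.9% saline) under isoflurane. At 24 h, pre-drug threshold, then single i.p. dose of 0.0025–10 mg kg-1, antagonist combination or vehicle (2 mL kg-1). Thresholds read 1–24 h after dosing. % reversal = (post − pre)/(baseline − pre) × 100.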

Rattus norvegicus [2] = experiment: (§4) Antiinflammatory hyperalgesic activity against complete freund's adjuvant-induced mechanical hyperalgesic Sprague-Dawley rat model assessed as reduction in IL-6 production in paw skin at 0.1 mg/kg, ip pretreated with CFA for 24 hrs followed by compound administration and measured after 1 hr by ELISA; format: functional, organism-based
Summary of the method: (§5)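 Male Sprague-Dawley rats, 180–200 g, isoflurane anaesthesia. Left hind paw given intraplantar 50% CFA (50 µL in 0.9% saline), or saline. At 24 h, single i.p. dose of drug, antagonist, combination or vehicle (2 mL kg-1). 1 h after dosing, paw skin taken and homogenised in ice-cold buffer with protease inhibitor, then centrifuged. IL-1β, IL-6 and TNF-α in supernatant by ELISA. n = 6, one-way ANOVA with Tukey test.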

Rattus norvegicus [3] = experiment: (§6) Antiinflammatory hyperalgesic activity against ip dosed complete freund's adjuvant-induced mechanical hyperalgesic Sprague-Dawley rat model assessed as decrease in TNF-alpha production in paw skin pretreated with CFA for 24 hrs followed by compound administration and measured after 1 hr by ELISA; format: functional, organism-based; summary of the method: as §5
Rattus norvegicus [4] = experiment: (§7) Antiinflammatory hyperalgesic activity against ip dosed complete freund's adjuvant-induced mechanical hyperalgesic Sprague-Dawley rat model assessed as decrease in IL-1 beta production in paw skin pretreated with CFA for 24 hrs followed by compound administration and measured after 1 hr by ELISA; format: functional, organism-based; summary of the method: as §5
Rattus norvegicus [5] = experiment: as §4, with “decrease” for “reduction”, “10” for “0.1”, “compound and 0.5 mg/kg CB1 receptor antagonist, AM281” for “compound”; format: functional, organism-based; summary of the method: as §5
Rattus norvegicus [6] = experiment: as §4, with “decrease” for “reduction”, “10” for “0.1”, “ELISA relative to control” for “ELISA”; format: functional; summary of the method: as §5
Rattus norvegicus [7] = experiment: as §4, with “IL-1 beta” for “IL-6”, “10” for “0.1”, “compound and 1 mg/kg CB2 receptor antagonist, SR144528” for “compound”; format: functional, organism-based; summary of the method: as §5
Rattus norvegicus [8] = experiment: as §4, with “decrease” for “reduction”, “TNF alpha” for “IL-6”, “10” for “0.1”, “ELISA relative to control” for “ELISA”; format: functional; summary of the method: as §5
Rattus norvegicus [9] = experiment: as §4, with “IL-1 beta” for “IL-6”; format: functional, organism-based; summary of the method: as §5
Rattus norvegicus [10] = experiment: Antiinflammatory hyperalgesic activity against ip dosed complete freund's adjuvant-induced mechanical hyperalgesic Sprague-Dawley rat model assessed as decrease in IL-6 production in paw skin pretreated with CFA for 24 hrs followed by compound administration and measured after 1 hr by ELISA; format: functional, organism-based; summary of the method: as §5
Rattus norvegicus [11] = experiment: as §4, with “TNF-alpha” for “IL-6”, “10” for “0.1”, “compound and 1 mg/kg CB2 receptor antagonist, SR144528” for “compound”; format: functional, organism-based; summary of the method: as §5
Rattus norvegicus [12] = experiment: as §7, with “against” for “against ip dosed”, “skin at 10 mg/kg, ip” for “skin”, “compound and 0.5 mg/kg CB1 receptor antagonist, AM281” for “compound”; format: functional, organism-based; summary of the method: as §5
Rattus norvegicus [13] = experiment: as §2, with “at” for “at 0.0025 to”, “compound and 1 mg/kg CB2 receptor antagonist, SR144528” for “compound”, “administration” for “administration and measured at 24 hrs”; format: functional, organism-based; summary of the method: as §3
Rattus norvegicus [14] = experiment: Antiinflammatory hyperalgesic activity against complete freund's adjuvant-induced mechanical hyperalgesic Sprague-Dawley rat model assessed as increase in paw withdraw latency at 10 mg/kg, ip pretreated with CFA for 24 hrs followed by compound and 0.5 mg/kg CB1 receptor antagonist, AM281 administration by analgesiometer analysis; format: functional, organism-based; summary of the method: as §3
Rattus norvegicus [15] = experiment: as §6, with “against” for “against ip dosed”, “skin at 10 mg/kg, ip” for “skin”, “compound and 0.5 mg/kg CB1 receptor antagonist, AM281” for “compound”; format: functional, organism-based; summary of the method: as §5
Rattus norvegicus [16] = experiment: as §2, with “assessed as increase in paw withdraw” for “assessed as paw withdraw”, “measured at 1 hr to 12 hrs by” for “measured at 24 hrs by”; format: functional, organism-based; summary of the method: as §3
Rattus norvegicus [17] = experiment: Antiinflammatory hyperalgesic activity against ip dosed complete freund's adjuvant-induced mechanical hyperalgesic Sprague-Dawley rat model assessed as increase in […] pretreated with CFA for 24 hrs followed by compound administration and measured at 1 hr by analgesiometer analysis; format: functional; summary of the method: as §3
[18] = Selectivity ratio of EC50 for human CB1 receptor expressed in CHO cells coexpressing Galpha16 to EC50 for human CB2 receptor expressed in CHO cells coexpressing Galpha16
Summary of the method: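 Ratio of EC50 values from the CB1 and CB2 cAMP assays in CHO-Gα16 cells: 30 min compound exposure at 37 °C with 1 mM IBMX and forskolin, chemiluminescent cAMP read-out, triplicates.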

Rattus norvegicus [19] = experiment: as §4, with “10” for “0.1”, “compound and 1 mg/kg CB2 receptor antagonist, SR144528” for “compound”; format: functional, organism-based; summary of the method: as §5
Rattus norvegicus [20] = experiment: as §4, with “TNF-alpha” for “IL-6”; format: functional, organism-based; summary of the method: as §5
Cannabinoid receptor 1 = Cannabinoid receptor 1 (Homo sapiens, UniProt P21554); experiment: Agonist activity at human CB1 receptor expressed in CHO cells coexpressing Galpha16 assessed as reduction in forsklin-induced cAMP production incubated for 30 mins by cAMP Hunter assay based […] analysis; format: cell-based; conditions: read-out: EC50; summary of the method: as §1
Cannabinoid receptor 1, sequence (P21554 whole entry): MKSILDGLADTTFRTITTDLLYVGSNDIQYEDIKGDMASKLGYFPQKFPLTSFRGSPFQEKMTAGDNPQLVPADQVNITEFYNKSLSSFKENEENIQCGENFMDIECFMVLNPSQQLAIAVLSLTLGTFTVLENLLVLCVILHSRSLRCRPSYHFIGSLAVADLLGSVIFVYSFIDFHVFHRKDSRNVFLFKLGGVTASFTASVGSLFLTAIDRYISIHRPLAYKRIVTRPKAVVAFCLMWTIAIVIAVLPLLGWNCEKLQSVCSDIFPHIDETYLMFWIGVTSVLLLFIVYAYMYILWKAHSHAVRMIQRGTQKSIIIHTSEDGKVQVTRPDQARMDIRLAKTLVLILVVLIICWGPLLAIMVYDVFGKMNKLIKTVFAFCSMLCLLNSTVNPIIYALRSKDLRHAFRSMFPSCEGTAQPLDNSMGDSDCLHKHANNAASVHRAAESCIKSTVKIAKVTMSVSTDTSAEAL

Rattus norvegicus [21] = experiment: as §7, with “against” for “against ip dosed”, “skin at 10 mg/kg, ip” for “skin”, “ELISA relative to control” for “ELISA”; format: functional; summary of the method: as §5

Cannabinoid receptor 2, sequence (P34972 whole entry, the tested form may be a part): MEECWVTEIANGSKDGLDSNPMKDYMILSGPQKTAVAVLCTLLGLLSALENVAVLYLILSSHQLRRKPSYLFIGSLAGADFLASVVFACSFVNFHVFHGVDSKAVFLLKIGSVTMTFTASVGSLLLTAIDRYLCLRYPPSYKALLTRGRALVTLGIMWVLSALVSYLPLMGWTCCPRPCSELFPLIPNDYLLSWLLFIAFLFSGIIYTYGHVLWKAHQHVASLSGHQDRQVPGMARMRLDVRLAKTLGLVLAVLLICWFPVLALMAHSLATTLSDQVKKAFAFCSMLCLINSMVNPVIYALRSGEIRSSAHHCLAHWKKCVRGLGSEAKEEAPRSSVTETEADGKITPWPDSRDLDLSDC

Structure (SMILES): Cc1c(CCN2CCOCC2)c2cc(F)ccc2n1C(=O)c1cccc(Cl)c1Cl
- EC50 (Cannabinoid receptor 2): 18.9 nM
- Activity (Rattus norvegicus [1]): inactive
- Activity (Rattus norvegicus [2]): inactive
- inhibition (Rattus norvegicus [3]): Dose-dependent effect
- inhibition (Rattus norvegicus [4]): Dose-dependent effect
- inhibition (Rattus norvegicus [5]): Active
- fold change (FC) (Rattus norvegicus [6]): 1.9
- Activity (Rattus norvegicus [7]): inactive
- fold change (FC) (Rattus norvegicus [8]): 1.1
- Activity (Rattus norvegicus [9]): inactive
- inhibition (Rattus norvegicus [10]): Dose-dependent effect
- Activity (Rattus norvegicus [11]): inactive
- inhibition (Rattus norvegicus [12]): Active
- Activity (Rattus norvegicus [13]): inactive
- Activity (Rattus norvegicus [14]): Active
- inhibition (Rattus norvegicus [15]): Active
- Activity (Rattus norvegicus [16]): Active
- Activity (Rattus norvegicus [17]): Dose-dependent effect
- ED50 (Rattus norvegicus [17]): 1.1 mg/kg
- Ratio EC50 [18]: >1000
- Activity (Rattus norvegicus [19]): inactive
- Activity (Rattus norvegicus [20]): inactive
- EC50 (Cannabinoid receptor 1): 29.2 µM
- fold change (FC) (Rattus norvegicus [21]): 1.3
